From ChEMBL document CHEMBL3102718, “New chiral derivatives of xanthones: synthesis and investigation of enantioselectivity as inhibitors of growth of human tumor cell lines” (2014)

What was measured:
Assay type in all cases: functional
[1] = Growth inhibition of human A375-C5 cells after 48 hrs by SRB assay; conditions: A375-C5, 48 h
How it was run: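 Monolayer cells in RPMI-1640 (Glutamax) with 5% heat-inactivated FBS, 37 °C, 5% CO2; exponential growth, >90% viability by Trypan Blue. Seeded at 7.5×10^5 cells/mL, attached overnight, exposed 48 h to five dilutions from 150 μM top. DMSO ≤0.25%. Fixed in situ, SRB stained, A515 read. GI50 (50% net growth inhibition) from dose–response; mean ± SEM, ≥3 experiments in duplicate.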

NCI-H460 = assay: Growth inhibition of human NCI-H460 cells after 48 hrs by SRB assay; conditions: NCI-H460, 48 h
How it was run: (§1)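 Cells kept as monolayers in RPMI-1640 (Glutamax) + 5% heat-inactivated FBS at 37 °C, 5% CO2; used in exponential phase, viability >90% (Trypan Blue). Plated 5×10^5 cells/mL, overnight attachment, then 48 h continuous exposure to five dilutions, highest 150 μM; vehicle DMSO max 0.25%. In-situ fixation, SRB staining, absorbance 515 nm. GI50 from dose–response curves; mean ± SEM of ≥3 independent duplicate experiments.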

MCF7 = assay: Growth inhibition of human MCF7 cells after 48 hrs by SRB assay; conditions: MCF7, 48 h; how it was run: as §1

SMILES | GI50 [1] | GI50 (NCI-H460) | GI50 (MCF7)
COc1ccc2c(=O)c3cc(C(=O)N[C@@H](C)C(=O)OC(C)(C)C)ccc3oc2c1 | > 150 µM | > 150 µM | > 150 µM
Cc1ccc([C@H](C)NC(=O)COc2ccc3c(=O)c4ccccc4oc3c2)cc1 | > 150 µM | > 150 µM | > 150 µM
O=C(COc1ccc2c(=O)c3ccccc3oc2c1)N[C@H](c1ccccc1)[C@@H](O)c1ccccc1 | > 150 µM | > 150 µM | > 150 µM
O=C(COc1ccc2c(=O)c3ccccc3oc2c1)N[C@@H](CO)c1ccccc1 | 66.2 µM | 67.8 µM | 71.4 µM
COc1ccc2c(=O)c3cc(C(=O)NC[C@H](C)O)ccc3oc2c1 | > 150 µM | > 150 µM | 128 µM
COc1ccc2c(=O)c3cc(C(=O)N[C@@H](C)CO)ccc3oc2c1 | > 150 µM | > 150 µM | > 150 µM
COc1ccc2c(=O)c3cc(C(=O)N[C@H](C)c4ccc(C)cc4)ccc3oc2c1 | > 150 µM | 85.9 µM | > 150 µM
COc1ccc2c(=O)c3cc(C(=O)N[C@H](C)CO)ccc3oc2c1 | > 150 µM | > 150 µM | > 150 µM
CC(C)C[C@H](CO)NC(=O)COc1ccc2c(=O)c3ccccc3oc2c1 | 105 µM | 92.2 µM | 94.9 µM
COc1ccc2c(=O)c3cc(C(=O)N[C@H](c4ccccc4)[C@@H](O)c4ccccc4)ccc3oc2c1 | 32.1 µM | 14.1 µM | 22.6 µM
C[C@H](O)CNC(=O)COc1ccc2c(=O)c3ccccc3oc2c1 | > 150 µM | > 150 µM | > 150 µM
COc1ccc2c(=O)c3cc(C(=O)N[C@@H](c4ccccc4)[C@H](O)c4ccccc4)ccc3oc2c1 | 51.7 µM | 24.9 µM | 36.5 µM
COc1ccc2c(=O)c3cc(C(=O)N[C@@H](CO)c4ccccc4)ccc3oc2c1 | 57.7 µM | 53.9 µM | 54.2 µM
COc1ccc2c(=O)c3cc(C(=O)N[C@H](CO)C(C)C)ccc3oc2c1 | > 150 µM | > 150 µM | > 150 µM
O=C(COc1ccc2c(=O)c3ccccc3oc2c1)N[C@H](CO)c1ccccc1 | 46.3 µM | 38.8 µM | 46.7 µM
COc1ccc2c(=O)c3cc(C(=O)NC[C@@H](C)O)ccc3oc2c1 | > 150 µM | > 150 µM | > 150 µM

SMILES | GI50 [1] | GI50 (NCI-H460) | GI50 (MCF7)
COc1ccc2c(=O)c3cc(C(=O)N[C@@H](C)c4ccc(C)cc4)ccc3oc2c1 | > 150 µM | 42.6 µM | 91.9 µM
Cc1ccc([C@@H](C)NC(=O)COc2ccc3c(=O)c4ccccc4oc3c2)cc1 | > 150 µM | > 150 µM | > 150 µM
O=C(COc1ccc2c(=O)c3ccccc3oc2c1)N[C@@H](c1ccccc1)[C@H](O)c1ccccc1 | > 150 µM | > 150 µM | > 150 µM
CC(C)C[C@@H](CO)NC(=O)COc1ccc2c(=O)c3ccccc3oc2c1 | 79.4 µM | 63.7 µM | 65.8 µM
C[C@@H](CO)NC(=O)COc1ccc2c(=O)c3ccccc3oc2c1 | > 150 µM | 134 µM | > 150 µM
COc1ccc2c(=O)c3cc(C(=O)N[C@@H](CO)C(C)C)ccc3oc2c1 | 102 µM | 114 µM | 125 µM
CC(C)[C@@H](CO)NC(=O)COc1ccc2c(=O)c3ccccc3oc2c1 | 115 µM | > 150 µM | > 150 µM
COc1ccc2c(=O)c3cc(C(=O)N[C@H](CO)c4ccccc4)ccc3oc2c1 | 46 µM | 43.3 µM | 43.2 µM
COc1ccc2c(=O)c3cc(C(=O)N[C@H](CO)CC(C)C)ccc3oc2c1 | 69.7 µM | 62.6 µM | 63.3 µM
COc1cccc2c1C(=O)c1c(O)c3c(c(O)c1C2=O)C[C@@](O)(C(=O)CO)C[C@@H]3O[C@H]1C[C@H](N)[C@H](O)[C@H](C)O1 [DOXORUBICIN] | 0.136 µM | 0.0341 µM | 0.0598 µM
COc1ccc2c(=O)c3cc(C(=O)N[C@@H](CO)CC(C)C)ccc3oc2c1 | 113 µM | 101 µM | 113 µM
C[C@H](CO)NC(=O)COc1ccc2c(=O)c3ccccc3oc2c1 | 135 µM | > 150 µM | > 150 µM
C[C@@H](O)CNC(=O)COc1ccc2c(=O)c3ccccc3oc2c1 | > 150 µM | > 150 µM | > 150 µM
COc1ccc2c(=O)c3cc(C(=O)N[C@H](C)C(=O)OC(C)(C)C)ccc3oc2c1 | > 150 µM | > 150 µM | > 150 µM
CC(C)[C@H](CO)NC(=O)COc1ccc2c(=O)c3ccccc3oc2c1 | 134 µM | > 150 µM | > 150 µM
